Data taken from ChEMBL document CHEMBL4184298, “Development of Potent Inhibitors of Receptor Tyrosine Kinases by Ligand-Based Drug Design and Target-Biased Phenotypic Screening” (J Med Chem, 2018).

Key:
[1] = target: RAC-alpha serine/threonine-protein kinase (Homo sapiens, UniProt P31749); assay: Inhibition of AKT (unknown origin) using poly [Glu, Try] 4:1 as substrate in presence of [gamma-33P]ATP
Summary of the method: (§1)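 Radiometric assay on recombinant kinase: ³³P incorporation into the kinase substrate was measured and activity was expressed relative to a DMSO control.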

Aurora kinase A = target: T1, Aurora kinase A (Homo sapiens, UniProt O14965); assay: Inhibition of human partial length Aurora A (E122 to K401 residues) expressed in mammalian expression system using poly [Glu, Try] 4:1 as substrate in presence of [gamma-33P]ATP; summary of the method: as §1
T1 sequence (O14965 whole entry): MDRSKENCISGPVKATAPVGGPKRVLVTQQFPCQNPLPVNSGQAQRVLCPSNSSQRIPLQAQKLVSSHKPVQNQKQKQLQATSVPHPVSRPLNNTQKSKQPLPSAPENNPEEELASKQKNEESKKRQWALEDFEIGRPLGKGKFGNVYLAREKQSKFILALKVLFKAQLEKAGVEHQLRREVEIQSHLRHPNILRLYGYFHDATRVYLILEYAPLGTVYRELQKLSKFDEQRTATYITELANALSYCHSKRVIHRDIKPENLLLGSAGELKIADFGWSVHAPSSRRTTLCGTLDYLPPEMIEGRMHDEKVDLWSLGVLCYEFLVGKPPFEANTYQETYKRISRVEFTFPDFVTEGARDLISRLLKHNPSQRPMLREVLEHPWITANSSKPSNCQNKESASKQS

[2] = target: Mast/stem cell growth factor receptor Kit (Homo sapiens, UniProt P10721); assay: Inhibition of wild-type human partial length KIT (I571 to D952 residues) expressed in bacterial expression system using poly [Glu, Try] 4:1 as substrate in presence of [gamma-33P]ATP; summary of the method: as §1
Chain of Mast/stem cell growth factor receptor Kit (P10721 whole entry, the tested form may be a part): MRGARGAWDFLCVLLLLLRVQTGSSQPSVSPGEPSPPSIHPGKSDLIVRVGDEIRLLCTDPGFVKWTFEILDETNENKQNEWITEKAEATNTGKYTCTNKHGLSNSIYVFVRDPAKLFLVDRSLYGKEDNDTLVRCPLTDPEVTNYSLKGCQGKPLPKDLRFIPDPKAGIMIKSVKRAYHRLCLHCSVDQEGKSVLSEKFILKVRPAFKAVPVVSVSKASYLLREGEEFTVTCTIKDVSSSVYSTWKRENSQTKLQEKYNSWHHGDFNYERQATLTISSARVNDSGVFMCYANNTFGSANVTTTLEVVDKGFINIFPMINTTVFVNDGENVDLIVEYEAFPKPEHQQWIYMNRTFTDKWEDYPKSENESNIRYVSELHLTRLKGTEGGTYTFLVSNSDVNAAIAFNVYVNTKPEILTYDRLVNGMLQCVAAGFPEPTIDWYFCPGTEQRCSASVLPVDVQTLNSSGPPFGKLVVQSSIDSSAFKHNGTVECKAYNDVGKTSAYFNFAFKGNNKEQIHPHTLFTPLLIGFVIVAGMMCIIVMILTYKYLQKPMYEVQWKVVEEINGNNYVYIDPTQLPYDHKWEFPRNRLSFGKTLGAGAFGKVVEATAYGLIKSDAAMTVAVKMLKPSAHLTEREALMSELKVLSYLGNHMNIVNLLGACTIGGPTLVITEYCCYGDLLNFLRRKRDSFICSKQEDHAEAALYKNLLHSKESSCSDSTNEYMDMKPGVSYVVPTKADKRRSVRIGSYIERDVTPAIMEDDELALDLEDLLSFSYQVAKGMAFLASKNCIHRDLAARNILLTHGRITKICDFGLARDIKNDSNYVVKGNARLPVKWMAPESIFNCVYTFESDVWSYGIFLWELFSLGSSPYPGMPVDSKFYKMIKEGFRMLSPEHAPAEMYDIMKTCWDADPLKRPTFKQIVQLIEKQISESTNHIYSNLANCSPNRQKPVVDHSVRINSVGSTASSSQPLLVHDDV

[3] = target: T2, Receptor-type tyrosine-protein kinase FLT3 (Homo sapiens, UniProt P36888); assay: Inhibition of wild-type human partial length FLT3 (V592 to Y969 residues) expressed in bacterial expression system using poly [Glu, Try] 4:1 as substrate in presence of [gamma-33P]ATP
T2 sequence (P36888 whole entry): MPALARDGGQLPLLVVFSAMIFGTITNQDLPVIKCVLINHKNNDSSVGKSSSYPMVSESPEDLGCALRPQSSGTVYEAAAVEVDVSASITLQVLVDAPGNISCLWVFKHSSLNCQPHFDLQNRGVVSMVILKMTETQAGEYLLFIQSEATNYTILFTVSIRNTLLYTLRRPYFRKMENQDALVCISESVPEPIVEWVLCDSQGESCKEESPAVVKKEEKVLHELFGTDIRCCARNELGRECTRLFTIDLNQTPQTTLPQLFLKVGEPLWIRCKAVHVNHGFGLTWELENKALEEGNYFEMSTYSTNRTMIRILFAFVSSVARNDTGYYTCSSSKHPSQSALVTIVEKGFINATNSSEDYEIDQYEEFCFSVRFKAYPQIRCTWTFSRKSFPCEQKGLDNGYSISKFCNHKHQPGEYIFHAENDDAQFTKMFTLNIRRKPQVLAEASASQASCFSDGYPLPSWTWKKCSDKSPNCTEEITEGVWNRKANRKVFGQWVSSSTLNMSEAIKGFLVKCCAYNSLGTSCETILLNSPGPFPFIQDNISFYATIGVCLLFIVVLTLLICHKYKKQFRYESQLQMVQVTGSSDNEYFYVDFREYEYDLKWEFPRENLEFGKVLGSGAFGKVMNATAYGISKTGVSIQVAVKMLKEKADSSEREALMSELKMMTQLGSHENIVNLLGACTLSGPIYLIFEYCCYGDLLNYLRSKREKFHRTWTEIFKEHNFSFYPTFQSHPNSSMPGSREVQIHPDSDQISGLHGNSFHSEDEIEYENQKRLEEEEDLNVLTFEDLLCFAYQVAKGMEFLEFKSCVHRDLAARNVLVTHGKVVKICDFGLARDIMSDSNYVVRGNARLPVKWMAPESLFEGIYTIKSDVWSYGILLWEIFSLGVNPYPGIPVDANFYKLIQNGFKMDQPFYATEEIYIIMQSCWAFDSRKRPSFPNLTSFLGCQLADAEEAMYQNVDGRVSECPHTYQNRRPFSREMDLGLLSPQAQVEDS

[4] = target: Serine/threonine-protein kinase mTOR (Homo sapiens, UniProt P42345); assay: Inhibition of wild-type human partial length MTOR (L1382 to W2549 residues) expressed in mammalian expression system using poly [Glu, Try] 4:1 as substrate in presence of [gamma-33P]ATP; summary of the method: as §1
[5] = target: Proto-oncogene tyrosine-protein kinase receptor Ret (Homo sapiens, UniProt P07949); assay: Inhibition of wild-type human partial length RET (E713 to D1014 residues) expressed in bacterial expression system using poly [Glu, Try] 4:1 as substrate in presence of [gamma-33P]ATP; summary of the method: as §1
Chain of Proto-oncogene tyrosine-protein kinase receptor Ret (P07949 whole entry, the tested form may be a part): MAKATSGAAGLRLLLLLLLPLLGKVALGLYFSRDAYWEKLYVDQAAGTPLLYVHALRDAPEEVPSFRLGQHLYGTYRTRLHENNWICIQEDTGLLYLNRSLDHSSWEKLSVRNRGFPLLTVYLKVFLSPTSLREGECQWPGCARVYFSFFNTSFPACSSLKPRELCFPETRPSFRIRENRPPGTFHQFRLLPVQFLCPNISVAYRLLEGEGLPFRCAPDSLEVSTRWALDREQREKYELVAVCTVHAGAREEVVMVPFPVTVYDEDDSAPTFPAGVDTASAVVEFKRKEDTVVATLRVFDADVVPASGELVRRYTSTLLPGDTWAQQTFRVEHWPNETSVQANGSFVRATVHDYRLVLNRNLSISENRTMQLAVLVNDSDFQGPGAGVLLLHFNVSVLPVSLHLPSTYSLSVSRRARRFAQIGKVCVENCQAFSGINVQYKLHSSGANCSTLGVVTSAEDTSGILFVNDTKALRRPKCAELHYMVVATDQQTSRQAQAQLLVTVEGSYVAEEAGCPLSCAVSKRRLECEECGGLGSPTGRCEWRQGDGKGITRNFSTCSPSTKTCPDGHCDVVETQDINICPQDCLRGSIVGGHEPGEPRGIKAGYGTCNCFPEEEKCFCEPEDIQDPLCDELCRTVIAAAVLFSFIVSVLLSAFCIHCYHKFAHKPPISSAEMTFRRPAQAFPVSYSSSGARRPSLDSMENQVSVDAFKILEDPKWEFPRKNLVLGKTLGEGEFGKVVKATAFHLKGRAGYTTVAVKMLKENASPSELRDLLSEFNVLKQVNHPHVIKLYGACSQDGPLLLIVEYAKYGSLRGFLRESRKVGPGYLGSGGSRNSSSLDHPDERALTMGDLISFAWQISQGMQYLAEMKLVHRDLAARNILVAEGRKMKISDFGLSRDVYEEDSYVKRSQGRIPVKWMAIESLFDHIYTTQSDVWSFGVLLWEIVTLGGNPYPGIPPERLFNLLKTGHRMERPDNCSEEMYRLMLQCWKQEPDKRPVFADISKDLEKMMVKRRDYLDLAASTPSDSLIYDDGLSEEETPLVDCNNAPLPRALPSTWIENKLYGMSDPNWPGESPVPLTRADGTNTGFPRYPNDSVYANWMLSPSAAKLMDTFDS

[6] = target: T3, Tyrosine-protein kinase receptor TYRO3 (Homo sapiens, UniProt Q06418); assay: Inhibition of wild-type human partial length TYRO3 (S497 to T814 residues) expressed in bacterial expression system using poly [Glu, Try] 4:1 as substrate in presence of [gamma-33P]ATP; summary of the method: as §1
T3 sequence (Q06418 whole entry): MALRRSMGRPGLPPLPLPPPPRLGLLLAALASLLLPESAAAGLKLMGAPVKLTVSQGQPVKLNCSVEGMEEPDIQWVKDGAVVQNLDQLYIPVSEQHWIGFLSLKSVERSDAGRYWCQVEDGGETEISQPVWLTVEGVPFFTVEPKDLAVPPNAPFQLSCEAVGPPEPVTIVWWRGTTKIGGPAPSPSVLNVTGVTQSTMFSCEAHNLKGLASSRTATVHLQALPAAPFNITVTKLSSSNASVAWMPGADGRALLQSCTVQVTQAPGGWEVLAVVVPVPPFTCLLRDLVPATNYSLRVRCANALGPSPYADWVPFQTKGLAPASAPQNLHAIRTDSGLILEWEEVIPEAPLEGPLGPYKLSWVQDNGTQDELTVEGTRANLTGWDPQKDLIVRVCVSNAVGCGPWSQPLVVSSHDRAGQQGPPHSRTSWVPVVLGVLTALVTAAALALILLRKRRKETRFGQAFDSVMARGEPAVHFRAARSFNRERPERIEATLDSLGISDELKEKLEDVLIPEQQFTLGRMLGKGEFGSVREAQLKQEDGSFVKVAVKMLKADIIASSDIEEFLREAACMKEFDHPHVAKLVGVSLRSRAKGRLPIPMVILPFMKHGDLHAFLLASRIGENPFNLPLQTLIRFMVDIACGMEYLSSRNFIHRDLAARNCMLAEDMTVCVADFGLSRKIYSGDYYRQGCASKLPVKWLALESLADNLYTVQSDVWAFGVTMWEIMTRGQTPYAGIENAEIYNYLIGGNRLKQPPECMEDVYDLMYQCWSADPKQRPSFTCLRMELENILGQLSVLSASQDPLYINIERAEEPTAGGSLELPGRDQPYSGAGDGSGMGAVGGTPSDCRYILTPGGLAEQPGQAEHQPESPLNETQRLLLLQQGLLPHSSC

Chain of RAC-alpha serine/threonine-protein kinase (P31749 whole entry): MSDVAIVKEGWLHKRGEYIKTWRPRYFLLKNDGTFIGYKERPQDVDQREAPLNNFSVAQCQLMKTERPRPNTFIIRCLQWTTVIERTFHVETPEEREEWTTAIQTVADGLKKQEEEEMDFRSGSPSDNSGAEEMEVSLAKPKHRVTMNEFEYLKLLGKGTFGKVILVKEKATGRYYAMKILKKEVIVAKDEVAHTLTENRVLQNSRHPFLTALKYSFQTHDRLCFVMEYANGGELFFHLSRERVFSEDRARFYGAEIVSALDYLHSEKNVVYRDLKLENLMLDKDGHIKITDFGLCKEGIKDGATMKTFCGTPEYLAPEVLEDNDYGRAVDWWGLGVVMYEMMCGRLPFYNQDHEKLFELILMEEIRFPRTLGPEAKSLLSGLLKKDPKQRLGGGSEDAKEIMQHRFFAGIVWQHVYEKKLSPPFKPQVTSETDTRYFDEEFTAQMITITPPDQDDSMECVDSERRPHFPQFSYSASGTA

Row | IC50 [1] | IC50 (Aurora kinase A) | IC50 [2] | IC50 [3] | IC50 [4] | IC50 [5] | IC50 [6] | Compound
1 | > 10 µM | > 10000 nM | > 10 µM | > 10000 nM | > 10 µM | > 10000 nM | > 10 µM | CNc1ncc2c(-c3ccc(N4CCNCC4)cc3)nn(Cc3cn(Cc4ccccc4)nn3)c2n1
2 | > 10 µM | 610 nM | > 10 µM | 300 nM | > 10 µM | > 10000 nM | > 10 µM | CNc1ncc2c(-c3ccc(N4CCN(C(=O)C(C)(C)C)CC4)nc3)nn(CC3CCCC3)c2n1
3 | > 10 µM | 660 nM | 7.5 µM | 100 nM | > 10 µM | 160 nM | > 10 µM | CNc1ncc2c(-c3ccc(N4CCNCC4)nc3)nn(CC3OCCO3)c2n1
4 | 1.9 µM | > 10000 nM | > 10 µM | > 10000 nM | > 10 µM | 6200 nM | 1.9 µM | CCN1CCN(c2ccc(-c3nn(Cc4cn(Cc5ccccc5)nn4)c4nc(NC)ncc34)cn2)CC1
5 | > 10 µM | 840 nM | > 10 µM | 1200 nM | > 10 µM | 4000 nM | > 10 µM | CNc1ncc2c(-c3ccc(N4CCN(C(=O)C(C)(C)C)CC4)nc3)nn(Cc3cn(Cc4ccccc4)nn3)c2n1
6 | > 10 µM | 730 nM | > 10 µM | 700 nM | > 10 µM | 900 nM | > 10 µM | CNc1ncc2c(-c3ccc(N4CCN(C)CC4)nc3)nn(Cc3cn(Cc4ccccc4)nn3)c2n1
7 | > 10 µM | 160 nM | 1.1 µM | 20 nM | > 10 µM | 50 nM | > 10 µM | CNc1ncc2c(-c3ccc(N4CCNCC4)nc3)nn(CC3CCCC3)c2n1
8 | > 10 µM | 280 nM | 1.8 µM | 100 nM | > 10 µM | 440 nM | > 10 µM | CCN1CCN(c2ccc(-c3nn(CC4CCCC4)c4nc(NC)ncc34)cn2)CC1
9 | > 10 µM | 790 nM | > 10 µM | 860 nM | > 10 µM | 430 nM | > 10 µM | CNc1ncc2c(-c3ccc(N4CCNCC4)nc3)nn(Cc3cn(-c4ccsc4C(=O)OC)nn3)c2n1
10 | > 10 µM | 560 nM | > 10 µM | 250 nM | > 10 µM | 1200 nM | > 10 µM | CNc1ncc2c(-c3ccc(OC)cc3)nn(CC3OCCO3)c2n1

Row | Compound | IC50 [1] | IC50 (Aurora kinase A) | IC50 [2] | IC50 [3] | IC50 [4] | IC50 [5] | IC50 [6]
11 | CNc1ncc2c(-c3ccc(N4CCN(C)CC4)nc3)nn(CC3CCCC3)c2n1 | > 10 µM | 30 nM | 0.36 µM | 8 nM | > 10 µM | 60 nM | 3.67 µM
12 | Nc1nc(Nc2ccc3c(c2)CC[C@@H](N2CCCC2)CC3)nn1-c1cc2c(nn1)-c1ccccc1CCC2 [BEMCENTINIB] | > 10 µM | 26 nM | 1 µM | 0.9 nM | > 10 µM | 3 nM | 0.017 µM
